Values belong to the molecule of their own block, whether it stands above or below them. The source made the active and inactive calls. The rule behind the calls is not given here.
Columns and labels:
[1] = Dissociation constant, pKa of the compound; type: physicochemical
Steryl-sulfatase = target: T1, Steryl-sulfatase (Homo sapiens, UniProt P08842); assay: (§1) Inhibition of Estrone sulfatase in human placental microsome; parameters: species or system Placenta
T1 sequence (P08842 whole entry): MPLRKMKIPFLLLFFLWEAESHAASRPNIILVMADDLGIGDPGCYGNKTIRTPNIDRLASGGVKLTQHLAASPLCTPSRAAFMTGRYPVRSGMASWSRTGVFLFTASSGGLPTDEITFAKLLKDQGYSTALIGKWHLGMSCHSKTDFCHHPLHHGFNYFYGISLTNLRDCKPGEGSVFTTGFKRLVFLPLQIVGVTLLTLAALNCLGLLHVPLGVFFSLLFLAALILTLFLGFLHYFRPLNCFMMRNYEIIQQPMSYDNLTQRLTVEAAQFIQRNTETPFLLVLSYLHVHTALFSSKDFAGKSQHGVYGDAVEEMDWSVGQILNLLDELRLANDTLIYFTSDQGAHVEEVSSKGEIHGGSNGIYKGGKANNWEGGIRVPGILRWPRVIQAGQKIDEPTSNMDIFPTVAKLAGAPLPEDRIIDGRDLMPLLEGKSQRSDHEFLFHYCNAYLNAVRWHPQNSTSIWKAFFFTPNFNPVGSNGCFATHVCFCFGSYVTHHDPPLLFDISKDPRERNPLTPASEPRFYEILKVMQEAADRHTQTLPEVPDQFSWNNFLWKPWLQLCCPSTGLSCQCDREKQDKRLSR

[2] = target: T2, Steryl-sulfatase (Homo sapiens) (UniProt P08842); assay: as §1; conditions: Placenta
T2 sequence (whole entry): T1 sequence (P08842 whole entry)

Gallus gallus = organism: Gallus gallus; assay: Acute toxicity in chick embryo after 72 to 96 hrs by hen's fertile egg screening test; type: organism-based; conditions: chicken, in vivo
Outline: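 Fifteen-day-old fertile hen's egg embryos received compound through the air cell. Deaths were scored 72-96 h after treatment, and an LD50 was derived in mg/kg.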

K562 = assay: Growth inhibition of K562 cells; type: functional, cell-based; conditions: Homo sapiens
HeLa = assay: Growth inhibition of HeLa cells; type: functional, cell-based; conditions: Homo sapiens
[3] = target: Estrone sulfatase (Homo sapiens); assay: Activity of Estrone sulfatase in human placental microsome; conditions: Placenta

Molecule: CCCCNC(=S)N/N=C/c1ccccc1C(=O)O
Activity [2]: inactive

Molecule: O=C(O)c1cccc(/C=N/NC(=S)NC2CCCCC2)c1O
pKa [1]: 3.8
Activity (Gallus gallus): > 50 mg/kg
IC50 (K562): > 50 µg/mL
IC50 (HeLa): > 50 µg/mL

Molecule: O=C(O)c1cc(/C=N/NC(=S)NC2CCCCC2)ccc1O
pKa [1]: 4.2
Activity (Gallus gallus): > 50 mg/kg
IC50 (K562): > 50 µg/mL
IC50 (HeLa): > 50 µg/mL

Molecule: O=C(O)c1ccccc1/C=N/NC(=S)Nc1ccccc1
IC50 (Steryl-sulfatase): > 100 µM

Molecule: CCCCCCNC(=S)N/N=C/c1ccccc1C(=O)O
Activity [2]: inactive

Molecule: COc1c2c(c(O)c3c1C(=O)c1c(cc(O)c(C)c1O)C3=O)-c1c(cc(/C=N/NC(=S)NC3CCCCC3)c(C(=O)O)c1O)CC2 [MHL CYCLOHEXYLTHIOSEMICARBAZONE]
Activity (Gallus gallus): > 50 mg/kg
IC50 (K562): > 50 µg/mL
IC50 (HeLa): > 50 µg/mL

Molecule: O=C(O)c1ccc(O)c(/C=N/NC(=S)NC2CCCCC2)c1
pKa [1]: 5.8
Activity (Gallus gallus): > 100 mg/kg
IC50 (K562): > 50 µg/mL
IC50 (HeLa): > 50 µg/mL

Molecule: CCCCNC(=S)N/N=C/c1cccc(C(=O)O)c1
IC50 (Steryl-sulfatase): 58 µM

Molecule: CCCCCCNC(=S)N/N=C/c1cccc(C(=O)O)c1
IC50 (Steryl-sulfatase): 12 µM

B1: Steryl-sulfatase (Homo sapiens), P08842 (protein)
chain: T1 sequence (P08842 whole entry)
Km [3]: 27 µM

Results, then the molecule that gave them:

pKa [1]: 10.2
Molecule: Oc1cccc(/C=N/NC(=S)NC2CCCCC2)c1

IC50 (Steryl-sulfatase): > 100 µM
Molecule: O=C(N/N=C/c1cccc(C(=O)O)c1)NC1CCCCC1

pKa [1]: 5.2
Molecule: S=C(N/N=C/c1cccc(-c2nnn[nH]2)c1)NC1CCCCC1

IC50 (Steryl-sulfatase): > 100 µM
Molecule: COc1c(C)ccc(/C=N/NC(=S)NC2CCCCC2)c1C(=O)O

pKa [1]: 6.4
Molecule: O=C(O)c1ccccc1/C=N/NC(=S)NC1CCCCC1

pKa [1]: 4.3
Molecule: Cc1ccc(/C=N/NC(=S)NC2CCCCC2)c(C(=O)O)c1O

IC50 (Steryl-sulfatase): > 100 µM
Molecule: C/C(=N\NC(=S)NC1CCCCC1)c1ccccc1C(=O)O

IC50 (Steryl-sulfatase): > 100 µM
Molecule: O=C(O)c1ccccc1/C=N/NC(=S)NC1CC1

pKa [1]: 7.7
IC50 (Steryl-sulfatase): > 100 µM
Molecule: OB(O)c1ccccc1/C=N/NC(=S)NC1CCCCC1

pKa [1]: 9.8
Molecule: Oc1ccccc1/C=N/NC(=S)NC1CCCCC1

IC50 (Steryl-sulfatase): > 100 µM
Molecule: COc1ccc(/C=N/NC(=S)NC2CCCCC2)c(C(=O)O)c1OC

IC50 (Steryl-sulfatase): > 100 µM
Molecule: COc1cccc(/C=N/NC(=S)NC2CCCCC2)c1C(=O)O

pKa [1]: 5.4
Molecule: O=C(O)c1cccc(/C=N/NC(=S)NC2CCCCC2)c1
